The source made the active and inactive calls. The rule behind the calls is not given here.
Tests used:
SNU-182 [1] = test: Growth inhibition of human SNU182 cells at <50 uM in presence of (E)-1-(9-Ethyl-9H-carbazol-3-yl)-5-(4-hydroxy-3-methoxyphenyl)pent-1-en-3-one after 48 hrs by CCK8 assay; format: functional, cell-based
SNU-182 [2] = test: (§1) Inhibition of TGFbeta1-induced epithelial-mesenchymal transition in human SNU182 cells assessed as reduction in downregulation of E-cadherin expression preincubated for 2 hrs followed by TGFbeta1 addition measured after 48 hrs in presence of (E)-1-(9-Ethyl-9H-carbazol-3-yl)-5-(4-hydroxy-3-methoxyphenyl)pent-1-en-3-one by Western blot method; format: functional, cell-based
Outline: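 SNU182 cells pretreated 2 h with single agents (12.5 or 40 µM) or the mixture (20 and 40 µM), then stimulated with TGF-β1 5 ng/ml for 48 h. E-cadherin and Snail protein detected by Western blot, with GAPDH as loading control.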

SNU-182 [3] = test: as §1, with “upregulation” for “downregulation”, “N-cadherin” for “E-cadherin”; format: functional, cell-based
Outline: (§2)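 Pretreatment of SNU182 cells with the mixture at 20 and 40 µM for 2 h in serum-free medium, followed by TGF-β1 5 ng/ml for 48 h. N-cadherin and Snail detected by Western blot against GAPDH.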

[4] = biological target: Mothers against decapentaplegic homolog 2 (Homo sapiens) (UniProt Q15796); test: Inhibition of TGFbeta1-induced SMAD2 phosphorylation in human SNU182 cells at 20 to 40 uM preincubated for 2 hrs followed by TGFbeta1 addition measured after 48 hrs in presence of (E)-1-(9-Ethyl-9H-carbazol-3-yl)-5-(4-hydroxy-3-methoxyphenyl)pent-1-en-3-one by Western blot method; format: cell-based
Outline: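 SNU182 cells given the mixture (20 and 40 µM) for 2 h, then TGF-β1 5 ng/ml for 48 h. Smad2/3 phosphorylation by Western blot, with total Smad2/3 as loading control.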

SNU-182 [5] = test: Inhibition of TGFbeta1-induced migration in human SNU182 cells at 40 uM measured after 48 hrs in presence of (E)-1-(9-Ethyl-9H-carbazol-3-yl)-5-(4-hydroxy-3-methoxyphenyl)pent-1-en-3-one by wound healing assay; format: functional, cell-based
Outline: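 Wound healing: SNU182 monolayers at about 90% confluence scratched with a pipette tip and washed. Medium with TGF-β1, with or without 40 µM mixture, then added. Wound imaged at 0 and 48 h; relative motility from cell surface area. Mean±SD of triplicates.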

SNU-182 [6] = test: Inhibition of TGFbeta1-induced epithelial-mesenchymal transition in human SNU182 cells assessed as reduction in MMP2 activity measured after 48 hrs in presence of (E)-1-(9-Ethyl-9H-carbazol-3-yl)-5-(4-hydroxy-3-methoxyphenyl)pent-1-en-3-one by gelatin zymography assay; format: functional, cell-based
Outline: (§3)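 Cells serum-starved overnight in 0.2% FBS medium, then left untreated or given TGF-β 5 ng/ml and/or the mixture for 48 h. MMP-2 and MMP-9 activity in conditioned medium determined by gelatin zymography.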

SNU-182 [7] = test: Growth inhibition of human SNU182 cells at <12.5 uM after 48 hrs by CCK8 assay; format: functional, cell-based
SNU-182 [8] = test: Growth inhibition of human SNU182 cells at <50 uM in presence of zingerone after 48 hrs by CCK8 assay; format: functional, cell-based
SNU-182 [9] = test: Inhibition of TGFbeta1-induced epithelial-mesenchymal transition in human SNU182 cells assessed as reduction in mesenchymal phenotype preincubated for 2 hrs followed by TGFbeta1 addition measured after 48 hrs in presence of zingerone; format: functional, cell-based
Outline: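 Cells preincubated 2 h in serum-free medium with the mixture (20 and 40 µM), then treated with TGF-β1 5 ng/ml for 48 h. Morphology (spindle-like, elongated shape, scattering) assessed by microscopy.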

SNU-182 [10] = test: Inhibition of TGFbeta1-induced epithelial-mesenchymal transition in human SNU182 cells assessed as reduction in upregulation of N-cadherin expression preincubated for 2 hrs followed by TGFbeta1 addition measured after 48 hrs in presence of zingerone by Western blot method; format: functional, cell-based; outline: as §2
SNU-182 [11] = test: Inhibition of TGFbeta1-induced epithelial-mesenchymal transition in human SNU182 cells assessed as reduction in MMP9 mRNA expression at 12.5 uM preincubated for 2 hrs followed by TGFbeta1 addition measured after 48 hrs by qRT-PCR method; format: functional, cell-based
Outline: (§4)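 SNU182 cells pretreated 2 h with single agents (12.5 or 40 µM) or the mixture (20 or 40 µM), then TGF-β 5 ng/ml for 48 h. MMP-2 and MMP-9 mRNA measured by RT-PCR with densitometry and by qRT-PCR, fold change by the 2^-ΔΔCt method. Mean±SD of triplicates.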

SNU-182 [12] = test: Inhibition of TGFbeta1-induced epithelial-mesenchymal transition in human SNU182 cells assessed as reduction in MMP9 mRNA expression preincubated for 2 hrs followed by TGFbeta1 addition measured after 48 hrs in presence of zingerone by qRT-PCR method; format: functional, cell-based; outline: as §4
SNU-182 [13] = test: Inhibition of TGFbeta1-induced epithelial-mesenchymal transition in human SNU182 cells assessed as reduction in MMP9 activity measured after 48 hrs in presence of zingerone by gelatin zymography assay; format: functional, cell-based; outline: as §3
SNU-182 [14] = test: Inhibition of TGFbeta1-induced epithelial-mesenchymal transition in human SNU182 cells assessed as reduction in MMP2 activity measured after 48 hrs in presence of zingerone by gelatin zymography assay; format: functional, cell-based; outline: as §3

Sequence of Mothers against decapentaplegic homolog 2 (Homo sapiens) (Q15796 whole entry): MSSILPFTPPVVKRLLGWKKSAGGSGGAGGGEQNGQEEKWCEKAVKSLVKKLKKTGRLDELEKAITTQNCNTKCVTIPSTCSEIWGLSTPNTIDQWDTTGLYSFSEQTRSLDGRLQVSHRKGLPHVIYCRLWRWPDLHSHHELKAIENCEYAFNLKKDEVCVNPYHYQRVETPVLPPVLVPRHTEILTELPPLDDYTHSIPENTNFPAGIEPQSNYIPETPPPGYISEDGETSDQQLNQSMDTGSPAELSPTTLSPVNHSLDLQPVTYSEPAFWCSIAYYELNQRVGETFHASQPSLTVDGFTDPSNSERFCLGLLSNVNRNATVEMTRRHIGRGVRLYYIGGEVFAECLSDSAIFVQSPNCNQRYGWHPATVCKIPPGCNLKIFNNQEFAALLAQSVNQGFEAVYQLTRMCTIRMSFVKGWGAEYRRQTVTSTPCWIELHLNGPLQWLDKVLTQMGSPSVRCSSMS

inhibition [4]	Compound	growth inhibition (GI) (SNU-182 [1])	inhibition (SNU-182 [2])	inhibition (SNU-182 [3])	inhibition (SNU-182 [5])	inhibition (SNU-182 [6])	growth inhibition (GI) (SNU-182 [7])	growth inhibition (GI) (SNU-182 [8])	inhibition (SNU-182 [9])	inhibition (SNU-182 [10])	inhibition (SNU-182 [11])	inhibition (SNU-182 [12])	inhibition (SNU-182 [13])	inhibition (SNU-182 [14])
Active	COc1cc(CCC(C)=O)ccc1O	inactive	Dose-dependent effect	Dose-dependent effect	Active	Active	–	–	–	–	–	–	–	–
–	CCn1c2ccccc2c2cc(/C=C/C(=O)CCc3ccc(O)c(OC)c3)ccc21	–	–	–	–	–	inactive	inactive	Dose-dependent effect	Dose-dependent effect	inactive	Dose-dependent effect	Active	Active

Source: ChEMBL document CHEMBL3992541, “Combined treatment with zingerone and its novel derivative synergistically inhibits TGF-β1 induced epithelial-mesenchymal transition, migration and invasion of human hepatocellular carcinoma cells” (2017)
